“Also recorded” adds a separate entry of the source. Where two headings read alike, the source gives them in different places.
Tests used:
[1] = cited from earlier work
hERG channel = conditions: 5.28 μM [2.14 μg/mL]; HEK 293 cells; nonclinical studies; cited from earlier work
[2] = Previous single-dose cabotegravir 150 mg pharmacokinetic study; format: in vivo, human
healthy subjects = test: Safety assessments; format: in vivo, human; conditions: for Alanine aminotransferase increased / Any adverse event / Blood creatine phosphokinase increased / Dermatitis contact / Headache / Nausea: safety population
Procedure, shortened: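 Healthy adults aged 18–55 were crossed over between test compound (150 mg every 12 h ×3), placebo and a positive control, with ≥21-day washouts. Monitoring ran throughout and covered adverse events, laboratory tests, vital signs and physical examinations. Semisupine 12-lead safety ECGs were taken at 0, 3, 12 and 15 h on day 1, at 0 and 3 h on day 2, and at 24 h on day 3. Summaries were descriptive.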

[3] = system: QTcF in clinical study subjects; conditions: 8 phase 1/2a studies, n = 245 subjects, cited from earlier work
HIV-1 = conditions: oral cabotegravir, early clinical studies; cited from earlier work
[4] = single dose 150 mg; ref unpublished data; cited from earlier work
[5] = cited from earlier work; remark: listed apart in the source
[6] = system: QTcF interval in healthy subjects; test: Thorough QT study, continuous Holter monitoring, time-matched ΔΔQTcF; format: in vivo, human; conditions: for time of maximum effect of ΔΔQTcF: after dosing on day 2
Procedure, shortened: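 3-period crossover: test compound 150 mg orally every 12 h ×3, placebo, or single 400-mg fluoroquinolone positive control; ≥21-day washouts. Continuous 12-lead 1000-Hz Holter; day −1 24-h baseline. Triplicate ECGs extracted 0.5–24 h after day-2 dose, lead II, blinded central reader; QT Fridericia-corrected; time-matched placebo-subtracted change (ΔΔQTcF) by repeated-measures ANCOVA with 90% CIs; concentration relation via linear mixed-effects model.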

[7] = system: unrestrained male monkeys; conditions: nonclinical study, cited from earlier work
[8] = Plasma cabotegravir pharmacokinetics after third dose; format: in vivo; conditions: human, po, 150 mg; for AUC(0-t) / Tmax: oral 150 mg every 12 hours × 3 doses; for Tmax: median (range)
Procedure, shortened: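 Healthy adults took oral test compound 150 mg (5 × 30-mg tablets) every 12 h for 3 doses, fasting ≥6 h before and 4 h after the third dose. Plasma was sampled predose and 0.5–24 h after the day-2 dose. Samples were protein-precipitated and run on HPLC-MS/MS (TurboIonSpray, MRM), range 25–25 000 ng/mL. Noncompartmental analysis gave Cmax, Tmax, AUC0–12 and AUC0–24.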

UGT1A1, UGT1A9 = conditions: to inactive glucuronide metabolites; cited from earlier work
[9] = monkeys, 1000 mg/kg; nonclinical study; cited from earlier work
[10] = Drug exposure in monkey cardiovascular study; format: in vivo; conditions: 1000 mg/kg in monkeys vs 150 mg every 12 hours × 3 doses in humans
[11] = system: UGT and cytochrome P450 (CYP) enzymes; conditions: in vitro; cited from earlier work
QTc in healthy subjects = conditions: randomized, placebo-controlled study of 20 healthy subjects; cited from earlier work
cardiac repolarization = conditions: prior studies; cited from earlier work
[12] = single dose 150 mg, extrapolation from 30-mg data
[13] = 150 mg every 12 hours × 3 doses
[14] = supratherapeutic dose, 150 mg every 12 hours × 3 doses
[15] = cabotegravir 150 mg every 12 hours × 3 doses
[16] = linear mixed-effects PK/pharmacodynamic model
[17] = single dose 1000 mg/kg, within the first 2 hours of dosing

C[C@H]1CO[C@@H]2Cn3cc(C(=O)NCc4ccc(F)cc4F)c(=O)c(O)c3C(=O)N12 [Cabotegravir]
Cmax at steady state ([1]; clinically therapeutic dose 30 mg once daily): 7500 ng/mL
Cmax ([1]; repeat administration of 30 mg once daily in HIV-infected subjects): 7490 ng/mL
effects on hERG channel tail current (hERG channel): no different than those observed with vehicle
geometric mean Cmax higher than after repeat 30 mg once daily ([2]; single dose 150 mg vs 30 mg once daily in HIV-infected subjects): 39%
predicted AUC0–∞ [2, 12]: 870 µg·h/mL
predicted Cmax [2, 12]: 21200 ng/mL
clinical laboratory values, vital signs, or safety ECG results (healthy subjects; [13]): No clinically significant trends
serious or grade 3 or 4 adverse events (healthy subjects; [13]): no serious or grade 3 or 4 adverse events
Alanine aminotransferase increased (healthy subjects; cabotegravir 150 mg (n = 40)): 1 (3) n (%)
Any adverse event (healthy subjects; cabotegravir 150 mg (n = 40)): 13 (33) n (%)
Blood creatine phosphokinase increased (healthy subjects; cabotegravir 150 mg (n = 40)): 0 n (%)
Dermatitis contact (healthy subjects; cabotegravir 150 mg (n = 40)): 6 (15) n (%)
Headache (healthy subjects; cabotegravir 150 mg (n = 40)): 1 (3) n (%)
Nausea (healthy subjects; cabotegravir 150 mg (n = 40)): 0 n (%)
Dermatitis contact (healthy subjects; cabotegravir 150 mg (n = 40), listed as cabotegravir): 6 n (%)
tolerability (healthy subjects; [14]): well tolerated
overall mean difference in QTcF change from baseline between cabotegravir and placebo ([3]; 2540 postdose ECGs): –2.9 milliseconds
subjects with QTcF ≥ 480 milliseconds or change from baseline in QTcF of >60 milliseconds [3]: no subject
antiretroviral activity (HIV-1): potent antiretroviral activity
tolerability (HIV-1): generally well tolerated
geometric mean Cmax [4]: 10400 ng/mL
geometric mean plasma AUC0–∞ [4]: 418 µg·h/mL
median time to Cmax (Tmax) [4]: 2.5 h
dose proportionality of pharmacokinetics ([5]; 10 to 60 mg, previous work): dose‐proportional manner from 10 to 30 mg, but in a less than proportional manner from 30 to 60 mg
plasma half-life ([5]; oral cabotegravir): 40 h
dose proportionality of AUC(0–t), Cmax, Cτ, and Cmin ([5]; repeated administration for 14 days): Dose‐proportional increases
time of maximum effect of ΔΔQTcF [6]: 8 h
point estimate for ΔΔQTcF at any point [6, 15]: ≤ 5 milliseconds
subjects with QTcF value > 450 milliseconds [6, 15]: not associated with any instances
subjects with changes from baseline in QTcF of >30 milliseconds [6, 15]: none of the subjects
ΔΔQTcF, mean ± SE ([6]; cabotegravir 150 mg every 12 hours × 3 doses minus placebo, 1 h): -0.37 ± 1.74 ms
ΔΔQTcF, mean ± SE ([6]; cabotegravir 150 mg every 12 hours × 3 doses minus placebo, 2 h): 0.44 ± 1.83 ms
ΔΔQTcF, mean ± SE ([6]; cabotegravir 150 mg every 12 hours × 3 doses minus placebo, 3 h): -0.62 ± 1.69 ms
ΔΔQTcF, mean ± SE ([6]; cabotegravir 150 mg every 12 hours × 3 doses minus placebo, 4 h): -0.37 ± 1.53 ms
ΔΔQTcF, mean ± SE ([6]; cabotegravir 150 mg every 12 hours × 3 doses minus placebo, 6.5 h): 0.50 ± 1.63 ms
ΔΔQTcF, mean ± SE ([6]; cabotegravir 150 mg every 12 hours × 3 doses minus placebo, 12 h): -0.34 ± 1.66 ms
ΔΔQTcF, mean ± SE ([6]; cabotegravir 150 mg every 12 hours × 3 doses minus placebo, 24 h): 1.13 ± 2.05 ms
upper limits of 2-sided 90% confidence intervals for ΔΔQTcF ([6]; cabotegravir 150 mg every 12 hours × 3 doses, all time points): < 10 milliseconds
subjects with QTcF value > 450 milliseconds ([6]; cabotegravir 150 mg every 12 hours × 3 doses, listed as cabotegravir): No subject
mean estimated intercept, ΔΔQTcF vs time-matched cabotegravir concentration [6, 16]: 1.382 milliseconds
relationship between cabotegravir plasma concentrations and ΔΔQTcF [6, 16]: no relationship; also recorded: no discernable concentration effect
effect on cardiac repolarization [6, 14]: no effect on cardiac repolarization
ECG waveform or interval changes ([7]; single dose 1000 mg/kg): no electrocardiogram (ECG) waveform or interval changes
transient increase in heart rate [7, 17]: ~20%
transient increase in mean arterial pressure [7, 17]: ~6%
cardiovascular effects ([7]; single doses of 8 and 25 mg/kg): no effects
AUC(0-t) ([8]; both, AUC0–12, geometric mean (CV,%) [90%CI], all subjects (n = 40)): 217 µg·h/mL
AUC(0-t) ([8]; both, AUC0–24, geometric mean (CV,%) [90%CI], all subjects (n = 40)): 386 µg·h/mL
Tmax ([8]; both, all subjects (n = 40)): ~2 h
Cmax ([8]; female): 25100 ng/mL
AUC(0-t) ([8]; female, AUC0–12, geometric mean (CV,%) [90%CI], women (n = 9)): 234 µg·h/mL
AUC(0-t) ([8]; female, AUC0–24, geometric mean (CV,%) [90%CI], women (n = 9)): 409 µg·h/mL
Tmax ([8]; female, women (n = 9)): 2 h
Cmax ([8]; male): 21900 ng/mL
AUC(0-t) ([8]; male, AUC0–12, geometric mean (CV,%) [90%CI], men (n = 31)): 213 µg·h/mL
AUC(0-t) ([8]; male, AUC0–24, geometric mean (CV,%) [90%CI], men (n = 31)): 380 µg·h/mL
Tmax ([8]; male, men (n = 31)): 2 h
metabolic pathway (UGT1A1, UGT1A9): metabolized via UDP‐glucuronosyltransferase (UGT) 1A1, with a secondary contribution from UGT1A9
Cmax [9]: 67000 ng/mL
drug exposure (Cmax) in monkeys relative to present study [10]: 3 fold
inhibition or induction of UGT and cytochrome P450 (CYP) enzymes [11]: has not been shown to inhibit or induce

COc1c(N2C[C@@H]3CCCN[C@@H]3C2)c(F)cc2c(=O)c(C(=O)O)cn(C3CC3)c12 [Moxifloxacin, moxifloxacin, reference compound]
Alanine aminotransferase increased (healthy subjects; moxifloxacin 400 mg (n = 36)): 0 n (%)
Any adverse event (healthy subjects; moxifloxacin 400 mg (n = 36)): 12 (33) n (%)
Blood creatine phosphokinase increased (healthy subjects; moxifloxacin 400 mg (n = 36)): 1 (3) n (%)
Dermatitis contact (healthy subjects; moxifloxacin 400 mg (n = 36)): 2 (6) n (%)
Headache (healthy subjects; moxifloxacin 400 mg (n = 36)): 2 (6) n (%)
Nausea (healthy subjects; moxifloxacin 400 mg (n = 36)): 2 (6) n (%)
Dermatitis contact (healthy subjects; moxifloxacin 400 mg (n = 36), listed as moxifloxacin): 2 n (%)
time of maximum effect of ΔΔQTcF [6]: 8 h
ΔΔQTcF, mean ± SE ([6]; moxifloxacin 400 mg single dose minus placebo, 0.5 h): 5.40 ± 2.05 ms
ΔΔQTcF, mean ± SE ([6]; moxifloxacin 400 mg single dose minus placebo, 1 h): 8.75 ± 1.79 ms
ΔΔQTcF, mean ± SE ([6]; moxifloxacin 400 mg single dose minus placebo, 2 h): 11.67 ± 1.88 ms
ΔΔQTcF, mean ± SE ([6]; moxifloxacin 400 mg single dose minus placebo, 3 h): 10.49 ± 1.73 ms
ΔΔQTcF, mean ± SE ([6]; moxifloxacin 400 mg single dose minus placebo, 4 h): 11.81 ± 1.57 ms
ΔΔQTcF, mean ± SE ([6]; moxifloxacin 400 mg single dose minus placebo, 6.5 h): 10.08 ± 1.68 ms
ΔΔQTcF, mean ± SE ([6]; moxifloxacin 400 mg single dose minus placebo, 8 h (maximum observed)): 13.03 ± 1.63 ms
ΔΔQTcF, mean ± SE ([6]; moxifloxacin 400 mg single dose minus placebo, 12 h): 7.79 ± 1.69 ms
ΔΔQTcF, mean ± SE ([6]; moxifloxacin 400 mg single dose minus placebo, 24 h): 6.53 ± 2.10 ms
lower limit of the 90%CI for ΔΔQTcF ([6]; moxifloxacin 400 mg, at several times): > 5 millisecond
time of first peak of placebo-adjusted QTcF change from baseline (QTc in healthy subjects): 4 h
time of second increase in QTc (QTc in healthy subjects): 8 h

C[C@@H]1CCO[C@H]2Cn3cc(C(=O)NCc4ccc(F)cc4F)c(=O)c(O)c3C(=O)N12 [dolutegravir]
effect on cardiac repolarization (cardiac repolarization): do not affect cardiac repolarization

From PMC5132079 (Clinical Pharmacology in Drug Development, 2016)
